The source made the active and inactive calls. The rule behind the calls is not given here. Some results are limits rather than exact numbers.

Among the data in ChEMBL document CHEMBL4007450, “Development of 1,2,4-Oxadiazoles as Potent and Selective Inhibitors of the Human Deacetylase Sirtuin 2: Structure-Activity Relationship, X-ray Crystal Structure, and Anticancer Activity” (J Med Chem, 2017) are Activity, IC50 and inhibition values, retold here.

Experiment [1] deals with U-937. The experiment is described as follows: Cell cycle arrest in human U937 cells assessed as accumulation at S phase at 25 uM after 48 hrs by propidium iodide staining-based FACS analysis. Type of experiment: functional. For orientation: Flow cytometry measures light scatter and fluorescence of single cells or particles in a stream.
For experiment [2], the system named is NB-4. The experiment is described as follows: Induction of apoptosis in human NB4 cells assessed as pre-G1 accumulation at 25 uM after 48 hrs by propidium iodide staining-based FACS analysis. Type of experiment: functional. The gist of the method: (§1)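 Leukemia cells (U937, NB4, HL-60, K562) were grown in RPMI-1640 with 10% FBS, 2 mM L-glutamine and antibiotics, then treated for 48 h at 5, 10, 25 and 50 μM. 2.5×10^5 cells were stained 30 min in the dark in hypotonic PI buffer (0.1% Triton X-100, 0.1% citrate, 50 µg/mL PI, RNase A). Apoptosis was scored as pre-G1 content by flow cytometry. Duplicates, mean ± SD.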

For a further experiment, the system named is K562. The experiment in a line: Induction of apoptosis in human K562 cells assessed as pre-G1 accumulation at 25 uM after 48 hrs by propidium iodide staining-based FACS analysis. The format is functional. The method in brief:
as §1

A further experiment relates to MDA-MB-231. The experiment in a line: Induction of apoptosis in human MDA-MB-231 cells assessed as pre-G1 accumulation at 25 uM after 48 hrs by propidium iodide staining-based FACS analysis. Type of experiment: functional. The method in brief: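 MDA-MB-231 breast cancer cells were grown in DMEM with 10% FBS, 2 mM L-glutamine and antibiotics, then exposed for 48 h at 5, 10, 25 or 50 μM. 2.5×10^5 cells were stained in hypotonic buffer with 50 µg/mL PI, 0.1% Triton X-100, 0.1% citrate and RNase A for 30 min in the dark. Pre-G1 fraction was measured by flow cytometry. Biological duplicates, mean ± SD.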

In the next experiment the test system is OCI-AML-3. The experiment in a line: Antiproliferative activity against human OCI-AML3 cells harboring NPM1c+, DNMT3A R882C mutant assessed as cell growth inhibition after 48 hrs by WST1 assay. The format is functional, cell-based. Conditions: OCI-AML-3, 48 h. The gist of the method:
(§2)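 WST-1 proliferation assay. Cells plated in triplicate at 5×10^3 cells/well and exposed to increasing compound concentrations for 48 h at 37 °C, 5% CO2. WST-1 reagent was then added for 1 h. IC50 was obtained by nonlinear regression of each cell line's dose-response curve.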
On the technique in general: Tetrazolium dyes change colour on reduction, which living cells bring about.

The nature of experiment [3]: Antiproliferative activity against human IMS-M2 cells harboring NPM1c+ assessed as cell growth inhibition after 48 hrs by WST1 assay. Type of experiment: functional, cell-based. Conditions: IMS-M2, 48 h. The method in brief:
as §2

The next experiment has as its system OCI-AML2. The experiment is described as follows: Antiproliferative activity against human OCI-AML2 cells harboring DNMT3A R635W mutant assessed as cell growth inhibition after 48 hrs by WST1 assay. The settings on record: OCI-AML2, 48 h. The format is functional, cell-based. The method in brief: as §2
The subject of a further experiment is MV4-11. The experiment in a line: Antiproliferative activity against human MV4-11 cells harboring FLT3-ITD [t(4;11)(q21;q23)], MLL/MLLT2(AF4) mutant assessed as cell growth inhibition after 48 hrs by WST1 assay. The format is functional, cell-based. Conditions: MV4-11, 48 h. The gist of the method: as §2
The next experiment concerns Kasumi 1. The experiment is described as follows: Antiproliferative activity against human Kasumi-1 cells harboring AML1-ETO [t(8:21)] mutant assessed as cell growth inhibition after 48 hrs by WST1 assay. The format is functional, cell-based. The settings on record: Kasumi 1, 48 h. The method in brief:
as §2

For experiment [4], the system named is U-937. The experiment in a line: Antiproliferative activity against human U937 cells harboring p53+/- assessed as cell growth inhibition after 48 hrs by WST1 assay. Type of experiment: functional, cell-based. The settings on record: U-937, 48 h. The method in brief: as §2
For experiment [5], the system named is NB-4. The experiment is described as follows: Antiproliferative activity against human NB4 cells harboring PML-RARalpha [t(15;17)(q22;q12)] mutant assessed as cell growth inhibition after 48 hrs by WST1 assay. Type of experiment: functional, cell-based. The settings on record: NB-4, 48 h. The gist of the method: as §2
Experiment [6] concerns HL-60. The experiment in a line: Antiproliferative activity against human p53 deficient HL60 cells assessed as cell growth inhibition after 48 hrs by WST1 assay. The format is functional, cell-based. The settings on record: HL-60, 48 h. The method in brief: as §2
For another experiment, the system named is KARPAS-299. The experiment in a line: Antiproliferative activity against human KARPAS299 cells harboring NPM1/ALK, [t(2;5)(p23;q35)] mutant assessed as cell growth inhibition after 48 hrs by WST1 assay. Type of experiment: functional, cell-based. The settings on record: KARPAS-299, 48 h. The gist of the method: as §2
The target of experiment [7] is T1, NAD-dependent protein deacetylase sirtuin-2 (Homo sapiens, UniProt Q8IXJ6).
T1 sequence (Q8IXJ6 whole entry): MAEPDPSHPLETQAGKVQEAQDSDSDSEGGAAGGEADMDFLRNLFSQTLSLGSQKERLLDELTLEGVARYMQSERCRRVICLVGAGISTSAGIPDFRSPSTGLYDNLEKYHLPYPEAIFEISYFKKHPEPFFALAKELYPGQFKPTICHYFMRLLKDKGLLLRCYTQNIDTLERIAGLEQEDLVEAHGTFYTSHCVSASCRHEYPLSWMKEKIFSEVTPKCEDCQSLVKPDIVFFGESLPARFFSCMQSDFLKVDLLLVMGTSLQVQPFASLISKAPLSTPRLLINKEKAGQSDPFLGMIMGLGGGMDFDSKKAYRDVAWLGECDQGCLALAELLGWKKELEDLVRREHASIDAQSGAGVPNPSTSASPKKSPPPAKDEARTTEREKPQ

Experiment [8] deals with NAD-dependent protein deacylase sirtuin-5, mitochondrial (Homo sapiens) (UniProt Q9NXA8). The experiment is described as follows: Inhibition of human SIRT5 (34 to 302 residues) desuccinylase activity expressed in Escherichia coli using CPS1 peptide as substrate at 100 uM after 45 mins in presence of NAD+ by pNCA/GDH-based microplate spectrophotometric analysis.
NAD-dependent protein deacylase sirtuin-5, mitochondrial (Homo sapiens), sequence (Q9NXA8 37-310 limits assumed): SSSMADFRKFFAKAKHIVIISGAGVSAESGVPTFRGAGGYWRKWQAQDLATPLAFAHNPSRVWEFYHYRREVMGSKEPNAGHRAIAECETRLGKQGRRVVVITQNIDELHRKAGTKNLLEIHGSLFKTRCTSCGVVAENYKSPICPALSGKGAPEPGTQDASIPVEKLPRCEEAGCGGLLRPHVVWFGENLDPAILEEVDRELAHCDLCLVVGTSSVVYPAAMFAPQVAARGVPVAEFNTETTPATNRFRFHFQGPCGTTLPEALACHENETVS
Experiment [9] has the same target. The experiment is described as follows: Inhibition of human SIRT5 (34 to 302 residues) deacetylase activity expressed in Escherichia coli using Prx1 peptide as substrate at 100 uM after 45 mins in presence of NAD+ by pNCA/GDH-based microplate spectrophotometric analysis.
Experiment [10] concerns HL-60. The experiment in a line: Induction of apoptosis in human HL60 cells assessed as pre-G1 accumulation at 50 uM after 48 hrs by propidium iodide staining-based FACS analysis. The format is functional. The method in brief: as §1
Experiment [11] deals with T2, NAD-dependent protein deacetylase sirtuin-1 (Homo sapiens) (UniProt Q96EB6).
T2 sequence (whole entry): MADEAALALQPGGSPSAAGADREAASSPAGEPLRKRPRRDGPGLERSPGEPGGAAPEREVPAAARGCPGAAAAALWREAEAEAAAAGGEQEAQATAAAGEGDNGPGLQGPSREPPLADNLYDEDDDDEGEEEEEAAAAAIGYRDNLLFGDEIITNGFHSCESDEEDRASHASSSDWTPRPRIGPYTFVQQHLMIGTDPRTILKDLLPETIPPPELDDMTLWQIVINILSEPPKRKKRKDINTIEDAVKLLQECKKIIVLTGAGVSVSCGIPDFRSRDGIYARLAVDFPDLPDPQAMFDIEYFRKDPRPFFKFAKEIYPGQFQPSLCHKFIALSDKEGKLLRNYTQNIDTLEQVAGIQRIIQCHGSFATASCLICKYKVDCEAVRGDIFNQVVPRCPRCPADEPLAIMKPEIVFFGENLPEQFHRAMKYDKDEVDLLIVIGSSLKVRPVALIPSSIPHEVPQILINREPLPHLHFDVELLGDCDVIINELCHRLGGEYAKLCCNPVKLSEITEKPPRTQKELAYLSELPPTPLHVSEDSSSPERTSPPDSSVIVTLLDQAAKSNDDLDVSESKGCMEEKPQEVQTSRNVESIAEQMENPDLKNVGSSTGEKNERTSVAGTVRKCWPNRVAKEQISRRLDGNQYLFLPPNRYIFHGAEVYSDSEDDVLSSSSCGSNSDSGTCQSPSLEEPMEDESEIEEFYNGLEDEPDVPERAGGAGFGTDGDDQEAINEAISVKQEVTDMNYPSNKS
Conditions: 100 uM.

Experiment [12] addresses T3, NAD-dependent protein deacetylase sirtuin-2 (Homo sapiens) (UniProt Q8IXJ6).
T3 sequence (whole entry): T1 sequence (Q8IXJ6 whole entry)
Conditions: 5 to 25 uM.

Experiment [13] deals with T3, NAD-dependent protein deacetylase sirtuin-2 (Homo sapiens). Conditions: 5 to 25 uM. The source holds these as a separate data set.

Consider `COc1ccc(-c2noc(CCCBr)n2)cc1`, for which the outcome in the experiment on U-937 [1] was Active. In addition, the Activity with NB-4 [2], with K562 and in the experiment with MDA-MB-231 was greater than 80% each time. Further, the IC50 (in general, the midpoint of a concentration-inhibition curve) in the experiment with OCI-AML-3 came out at 62 µM; in [3] it was 18.4 µM; in the experiment with OCI-AML2, 37 µM; with MV4-11 it was 16 µM; with Kasumi 1 it was 10.3 µM; with U-937 [4] it was 25 µM. In addition, the IC50 with NB-4 [5] worked out at 12 µM; in the experiment with HL-60 [6] it was 30 µM; with KARPAS-299 it was 36 µM; in experiment [7], 10.4 µM.

For the compound `N#C/C(=C\c1ccc(-c2cc(Cl)ccc2Cl)o1)C(=O)Nc1cccc2ncccc12`, the inhibition result in [8], in [9] and in experiment [11] was “Active” throughout. Besides, in the experiment with HL-60 [10], the Activity is 6%. For the same compound, the inhibition result in experiment [12] and in [13] was “inactive” throughout.
